Data published in ChEMBL document CHEMBL2385063, “Identification of 2-(2-(1-naphthoyl)-8-fluoro-3,4-dihydro-1H-pyrido[4,3-b]indol-5(2H)-yl)acetic acid (setipiprant/ACT-129968), a potent, selective, and orally bioavailable chemoattractant receptor-homologous molecule expressed on Th2 cells (CRTH2) antagonist” (J Med Chem, 2013).

Experiments:
[1] = Protein binding in plasma (unknown origin); type: ADME, cell-free; conditions: read-out: PPB
[2] = molecular target: T1, Prostaglandin G/H synthase 1 (Ovis aries, UniProt P05979); experiment: Antagonist activity at ovine COX-1
T1 sequence (P05979 whole entry): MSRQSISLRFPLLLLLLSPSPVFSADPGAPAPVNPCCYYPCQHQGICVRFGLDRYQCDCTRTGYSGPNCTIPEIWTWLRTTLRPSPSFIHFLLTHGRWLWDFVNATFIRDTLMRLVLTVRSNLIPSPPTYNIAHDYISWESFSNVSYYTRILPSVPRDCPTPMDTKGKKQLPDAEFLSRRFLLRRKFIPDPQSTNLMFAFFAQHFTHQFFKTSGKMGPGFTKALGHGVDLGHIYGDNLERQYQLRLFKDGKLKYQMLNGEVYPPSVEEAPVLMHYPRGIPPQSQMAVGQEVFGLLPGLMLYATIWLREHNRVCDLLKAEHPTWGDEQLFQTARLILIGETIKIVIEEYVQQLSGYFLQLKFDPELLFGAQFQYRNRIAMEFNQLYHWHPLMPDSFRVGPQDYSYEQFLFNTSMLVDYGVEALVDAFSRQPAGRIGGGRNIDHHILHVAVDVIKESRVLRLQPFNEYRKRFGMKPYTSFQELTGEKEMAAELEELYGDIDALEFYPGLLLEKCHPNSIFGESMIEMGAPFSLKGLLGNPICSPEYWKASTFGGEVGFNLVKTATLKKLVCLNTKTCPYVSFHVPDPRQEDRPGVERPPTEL

Thromboxane A2 receptor = molecular target: T2, Thromboxane A2 receptor (Homo sapiens, UniProt P21731); experiment: Antagonist activity at human prostanoid TP2 receptor expressed in HEK293 cells assessed as inhibition of calcium flux after 30 to 40 mins by FLIPR assay; type: functional, cell-based
T2 sequence (P21731 whole entry): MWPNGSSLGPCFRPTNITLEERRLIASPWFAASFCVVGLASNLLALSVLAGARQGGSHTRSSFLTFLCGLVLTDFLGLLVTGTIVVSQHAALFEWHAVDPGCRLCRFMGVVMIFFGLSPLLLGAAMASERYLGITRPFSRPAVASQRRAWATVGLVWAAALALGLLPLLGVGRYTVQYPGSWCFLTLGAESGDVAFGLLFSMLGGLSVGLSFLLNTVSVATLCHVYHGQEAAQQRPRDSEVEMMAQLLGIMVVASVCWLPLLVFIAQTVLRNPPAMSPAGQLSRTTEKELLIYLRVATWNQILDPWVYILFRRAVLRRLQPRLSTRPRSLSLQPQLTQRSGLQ

[3] = molecular target: T3, Prostaglandin E2 receptor EP3 subtype (Homo sapiens, UniProt P43115); experiment: Antagonist activity at human prostanoid EP3 receptor expressed in HEK293 cells assessed as inhibition of PGE2-induced calcium flux after 60 mins by FLIPR assay; type: functional, cell-based
T3 sequence (P43115 whole entry): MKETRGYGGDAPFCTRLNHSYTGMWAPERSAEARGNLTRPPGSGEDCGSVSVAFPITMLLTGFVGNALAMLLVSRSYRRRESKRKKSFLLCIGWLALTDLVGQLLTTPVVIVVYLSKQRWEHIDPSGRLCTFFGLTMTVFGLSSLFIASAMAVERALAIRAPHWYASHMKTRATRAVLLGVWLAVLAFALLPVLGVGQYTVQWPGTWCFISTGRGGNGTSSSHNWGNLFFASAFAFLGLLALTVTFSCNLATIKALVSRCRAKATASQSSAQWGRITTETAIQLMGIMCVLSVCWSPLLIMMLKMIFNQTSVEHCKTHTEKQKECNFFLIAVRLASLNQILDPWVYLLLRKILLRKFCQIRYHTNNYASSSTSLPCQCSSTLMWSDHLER

[4] = molecular target: T4, Prostaglandin D2 receptor (Homo sapiens, UniProt Q13258); experiment: Displacement of [3H]PGD2 from recombinant human prostanoid DP1 receptor expressed in CHO cells after 90 mins by scintillation counting analysis; type: cell-based
T4 sequence (Q13258 whole entry): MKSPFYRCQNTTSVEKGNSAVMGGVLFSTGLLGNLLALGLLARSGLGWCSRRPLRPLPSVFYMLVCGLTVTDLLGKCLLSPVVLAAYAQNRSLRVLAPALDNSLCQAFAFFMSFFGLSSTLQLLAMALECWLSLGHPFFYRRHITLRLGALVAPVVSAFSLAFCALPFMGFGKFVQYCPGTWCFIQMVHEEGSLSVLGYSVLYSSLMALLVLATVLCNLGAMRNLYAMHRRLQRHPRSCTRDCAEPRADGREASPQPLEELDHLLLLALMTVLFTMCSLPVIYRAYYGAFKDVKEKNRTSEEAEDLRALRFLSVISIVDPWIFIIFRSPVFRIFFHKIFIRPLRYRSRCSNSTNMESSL
Summary of the method: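 Competitive binding with CHO cells stably expressing high levels of recombinant hDP1, using [3H]PGD2 as ligand; IC50 reported.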

[5] = molecular target: T5, Prostaglandin D2 receptor 2 (Homo sapiens) (UniProt Q9Y5Y4); experiment: Selectivity factor, ratio of IC50 for recombinant human CRTH2 receptor in presence of human serum albumin to IC50 for recombinant human CRTH2 receptor in absence of human serum albumin
T5 sequence (whole entry): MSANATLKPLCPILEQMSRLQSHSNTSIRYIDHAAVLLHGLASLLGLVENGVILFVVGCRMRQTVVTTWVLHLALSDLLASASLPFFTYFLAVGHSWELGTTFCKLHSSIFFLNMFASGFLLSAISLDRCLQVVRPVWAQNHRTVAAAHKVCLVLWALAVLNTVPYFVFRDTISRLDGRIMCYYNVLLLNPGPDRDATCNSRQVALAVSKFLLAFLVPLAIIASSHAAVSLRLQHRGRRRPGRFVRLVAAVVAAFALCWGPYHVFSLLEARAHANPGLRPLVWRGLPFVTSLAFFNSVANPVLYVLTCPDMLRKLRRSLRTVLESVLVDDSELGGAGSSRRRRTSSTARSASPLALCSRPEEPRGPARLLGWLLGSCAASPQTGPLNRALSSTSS
Summary of the method: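 Competitive [³H]PGD₂ (2.5 nM) displacement on membranes from HEK-293 cells stably expressing hCRTh2. Buffer C was 50 mM Tris, pH 7.4, 100 mM NaCl, 1 mM EDTA and 0.1% BSA, run with or without 0.5% HSA. Membrane was 80 μg protein/well, incubated 90 min at room temperature, then filtered and counted by scintillation. Nonspecific binding was taken with 10 μM PGD₂. f_HSA = IC₅₀(HSA)/IC₅₀(buffer).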

SMILES	fraction unbound [1]	IC50 [2]	IC50 (Thromboxane A2 receptor)	IC50 [3]	IC50 [4]	Ratio IC50 [5]
COc1ccc2c(c1)c1c(n2CC(=O)O)CCN(C(=O)c2ccccc2)C1	< 0.03	> 10 µM	> 25 µM	> 25 µM		
O=C(O)Cn1c2c(c3cc(F)ccc31)CN(C(=O)c1cccs1)CC2	< 0.03	> 10 µM	> 25 µM	> 25 µM	> 10000 nM	3
O=C(O)Cn1c2c(c3ccccc31)CN(C(=O)c1cccc(Cl)c1)CC2	< 0.03	> 10 µM	> 25 µM	> 25 µM	> 10000 nM	3
O=C(O)Cn1c2c(c3cc(Cl)ccc31)CN(C(=O)c1cccc3ccccc13)CC2	< 0.03	> 10 µM	> 25 µM	> 25 µM	690 nM	16
O=C(O)Cn1c2c(c3cc(F)ccc31)CN(C(=O)CCc1cccc3ccccc13)CC2	< 0.03	> 10 µM	> 25 µM	> 25 µM	> 10000 nM	3
O=C(O)Cn1c2c(c3ccccc31)CN(C(=O)c1ccccc1)CC2	< 0.03	> 10 µM		> 25 µM		1
O=C(O)Cn1c2c(c3cc(F)cc(Cl)c31)CN(C(=O)c1cccc(Cl)c1)CC2	< 0.03	> 10 µM	> 25 µM	> 25 µM	4100 nM	1
CCc1ccc(-c2ccc(C(=O)N3CCc4c(c5ccccc5n4CC(=O)O)C3)cc2)cc1	< 0.03	> 10 µM	> 25 µM	> 25 µM	780 nM	2
O=C(O)Cn1c2c(c3ccccc31)CN(C(=O)C1CCCCC1)CC2	< 0.03	> 10 µM	> 25 µM	> 25 µM		
CC(C)c1ccc2c(c1)c1c(n2CC(=O)O)CCN(C(=O)c2ccccc2)C1	< 0.03	> 10 µM	> 25 µM	> 25 µM		
O=C(O)Cn1c2c(c3cc(C(F)(F)F)ccc31)CN(C(=O)c1ccccc1)CC2	< 0.03	> 10 µM	> 25 µM	> 25 µM	> 10000 nM	6
Cc1ccc2c(c1)c1c(n2CC(=O)O)CCN(C(=O)c2cccc3ccccc23)C1	< 0.03	> 10 µM	> 25 µM	> 25 µM	2700 nM	38
O=C(O)Cn1c2c(c3cc(F)ccc31)CN(C(=O)c1cccc3ccccc13)CC2 [SETIPIPRANT]	< 0.03	> 10 µM	> 25 µM	> 25 µM	1290 nM	57
CCc1ccc(-c2ccc(C(=O)N3CCc4c(c5cccc(Cl)c5n4CC(=O)O)C3)cc2)cc1	< 0.03	> 10 µM	> 25 µM	> 25 µM	120 nM	4
O=C(O)Cn1c2c(c3cc(F)ccc31)CN(C(=O)Cc1c[nH]c3ccccc13)CC2	< 0.03	> 10 µM	> 25 µM	> 25 µM	> 10000 nM	7
O=C(O)Cn1c2c(c3cc(F)cc(Cl)c31)CN(C(=O)c1cccc3ccccc13)CC2	< 0.03	> 10 µM	> 25 µM	> 25 µM	310 nM	7
O=C(O)Cn1c2c(c3cc(F)ccc31)CN(C(=O)Cc1cccc3ccccc13)CC2	< 0.03	> 10 µM	> 25 µM	> 25 µM	> 10000 nM	45
O=C(O)Cn1c2c(c3cc(F)ccc31)CN(C(=O)c1cccc(Cl)c1)CC2	< 0.03	> 10 µM	> 25 µM	> 25 µM	> 10000 nM	7
O=C(O)Cn1c2c(c3cc(C(F)(F)F)ccc31)CN(C(=O)c1cccc3ccccc13)CC2	< 0.03	> 10 µM	> 25 µM	> 25 µM	2200 nM	6
O=C(O)Cn1c2c(c3ccccc31)CN(C(=O)c1cccc3ccccc13)CC2	< 0.03	> 10 µM	> 25 µM	> 25 µM	780 nM	47
